Source: PubChem BioAssay AID651952 (The Scripps Research Institute Molecular Screening Center, 2012)
The campaign covered roughly 2,400 compounds. About 940 (39%) were called active. A selection follows. Unmarked numbers belong to inactive results.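 The calls were made as follows: active = inhibition above the plate's mean compound inhibition plus 3 SD, computed per plate (cut at about 22% in these data); inactive = the rest.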

Experiment: inhibition of ATP-evoked calcium response in CHO-Ga16 cells, counter-screen for TAAR1 agonist project, cell-based, fluorescence (AID 651952);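 also: 0% = EC80 ATP with DMSO and 100% = DMSO wells without ATP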
Settings: CHO-Ga16 ATP-induced calcium, Fluo-8 fluorescence; at 3 µM; active compounds read high
Method in brief: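 Also added: EC80 ATP stimulus. Test system: parental CHO cells stably overexpressing Gα16, lacking hTAAR1. Incubation: 17–24 h seeding, dye 75 min 37 °C, 30 min RT. Measure: percent inhibition from peak-to-pre-ATP-basal fluorescence ratio, scaled between controls. Repeats: three replicates. Technique: Fluo-8 calcium fluorescence.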
With `Nc1c(C(=O)c2cccs2)sc2nsc(SCCN3CCCCC3)c12` the inhibition was 63% (active).
With `Fc1ccc(NC(=S)N2CCc3[nH]c4ccccc4c3C2)cc1` the inhibition was 22.9% (active).
In the case of `CCCCCCCCCCOC(=O)Cn1c(COc2ccc(C)cc2)[n+](C)c2ccccc21`, the inhibition is reported as 75.9% (active).
With `COc1cc(OC)c(-n2cc(-c3ccc(Cl)cc3)[nH]c2=O)cc1Cl` the inhibition was 47.5% (active).
For `CCCCc1c(-c2ccc(Br)cc2)ncn1CCc1ccccc1OC`, the inhibition was 23.5% (active).
With `O=C(Nc1ccccc1)Nc1nnc(COc2ccccc2F)s1` the inhibition was 27.2% (active).
In the case of `CCOc1ccc(Br)cc1CSC(=N)N`, the inhibition is reported as 27.7% (active).
In the case of `CCCOc1ccc(-c2c(C(=O)N/N=C/c3ccco3)nnn2-c2nonc2N)cc1`, the inhibition is reported as 8.77%.
Work on `Nc1c(NCCc2ccccc2)c2ccccc2oc1=O` yielded an inhibition of 18%.
`CC(=O)Nc1ccccc1Sc1ccc2c3c(cccc13)C(=O)N(c1ccc(C)cc1)C2=O` showed an inhibition of 2.83%.
For `Cc1ccc(O)c(NC(=S)NC(=O)COc2ccc(Br)cc2)c1`, the inhibition was 92% (active).
Compound `COc1cccc(-c2cnc(OC(C)(C)C)nc2OC(C)(C)C)c1` has an inhibition of 4.69%.
With `S=C(Nc1ccc(Br)cc1)NC1CCN(Cc2ccccc2)CC1` the inhibition was 23.8% (active).
For `CC(=O)Oc1ccc(Cn2c(C)c(C(=O)NCc3ccc(C#N)cc3)sc2=O)cc1`, the inhibition was 45.6% (active).
For `CCCCCc1c(-c2ccc(OC)c(OC)c2)ncn1CCc1ccccc1OC`, the inhibition was 44.5% (active).
`COc1ccc(OC)c(C(c2nnnn2C(C)(C)C)N2CCc3ccccc3C2)c1` (centres undefined) gave an inhibition of 2.14%.
In the case of `O=[N+]([O-])c1cc(S(=O)(=O)NCCc2ccccn2)ccc1Cl`, the inhibition is reported as 0.96%.
In the case of `O=C(NCCc1ccccc1)Oc1ccc(Cl)cc1`, the inhibition is reported as 11%.
For `COc1ccc(C(N)c2csc(NC(=O)Nc3cccc(C(F)(F)F)c3)n2)cc1` (centres undefined), the inhibition was 41.8% (active).
`COc1ccc(C(=O)NC(=S)NNC(=O)c2c(-c3ccccc3)noc2C)cc1` showed an inhibition of 14.4%.
Work on `Nc1cc(OC(=O)c2ccccc2Br)nn1S(=O)(=O)c1ccccc1` yielded an inhibition of 2.75%.
In the case of `CCCCOc1ccc(CSC(=N)N)cc1[N+](=O)[O-]`, the inhibition is reported as 17.7%.
`CCCC1CCC(=NNC(=S)NCCc2ccccc2)CC1` (centres undefined) gave an inhibition of 13.2%.
In the case of `Cc1cc2nc3c(=O)[nH]c(=O)nc-3n(C[C@H](O)[C@H](O)[C@H](O)CO)c2cc1C`, the inhibition is reported as 60.5% (active).
In the case of `CC(NC(=O)c1cc(-c2ccccc2)on1)c1ccccc1` (centres undefined), the inhibition is reported as 17.1%.
In the case of `O=C1C=C(c2ccc(Cl)cc2)C(=O)N1Nc1ccccc1`, the inhibition is reported as 79.5% (active).
With `c1ccc(Nc2nc(N3CCOCC3)c3ccccc3n2)cc1` the inhibition was 28.7% (active).
Work on `O=C(CNC(=O)c1ccccc1F)OCC(=O)c1c[nH]c2ccccc12` yielded an inhibition of -2.93%.
In the case of `CN(C)CCCN(C(=O)c1ccc(S(=O)(=O)N2CCCCCC2)cc1)c1nc2ccc(Br)cc2s1`, the inhibition is reported as 43% (active).
`O=C(N[C@H](C(=O)N1CCC[C@H]1C(=O)NCCc1ccccc1Cl)c1ccccc1)c1ccccc1` gave an inhibition of 12.2%.
For `Cc1onc(-c2ccccc2)c1C(=O)NNC(=S)NC(=O)c1ccc(F)cc1`, the inhibition was 50.7% (active).
For `Cc1ccc(S(=O)(=O)N(CC(=O)N2CCc3ccccc3C2)c2cccc(Cl)c2)cc1`, the inhibition was 18.1%.
With `CC(Oc1ccc2ccccc2c1)C(=O)NNC(=S)NC(=O)c1ccco1` (centres undefined) the inhibition was 52.4% (active).
`CC(Oc1ccc(Cl)cc1)C(=O)OCC(=O)Nc1ncc(Cl)cc1Cl` (centres undefined) showed an inhibition of 12.8%.
In the case of `CN(C)c1ccc(/C=C2\NC(=S)N(Cc3ccccc3)C2=O)cc1`, the inhibition is reported as 71.1% (active).
In the case of `c1ccc2c(c1)C(=NC1CCCCC1)NC2=NC1CCCCC1`, the inhibition is reported as 26.3% (active).
`O=C(COC(=O)Cc1ccccc1F)NCCc1ccccc1` gave an inhibition of 5.44%.
Compound `NC[C@H](Cc1ccccc1)NCCc1cc(C(F)(F)F)cc(C(F)(F)F)c1` has an inhibition of 9.31%.
In the case of `Cn1c(=O)c(=O)n(C)c2cc(S(=O)(=O)NCCc3ccccc3)ccc21`, the inhibition is reported as -3.68%.
With `CCCc1ccc(OCC(=O)NNC(=S)NC(=O)c2ccco2)cc1` the inhibition was 50.6% (active).
In the case of `O=C1CCCN2N=C(SCC(=O)Nc3ccc(Br)cc3)SC2=N1`, the inhibition is reported as 20%.
Compound `C#CCOc1ccc(/C=C2/C(=O)NN(c3ccccc3)C2=O)cc1OC` has an inhibition of 9.41%.
`O=C(O)C1C2C=CC(O2)C1C(=O)NCCc1cccc(Cl)c1` (centres undefined) showed an inhibition of 7.32%.
With `CCOC(=O)Cc1csc(NC(=O)Nc2ccccc2)n1` the inhibition was 26.6% (active).
For `NC(=O)C1=C[C@H](c2csc3ccccc23)C[C@H](OCc2ccc(CO)cc2)O1`, the inhibition was 36.5% (active).
For `Cc1ccc(Cl)cc1N1CCN(C(=O)c2cccc3c(=O)c(C)c(-c4ccccc4)oc23)CC1`, the inhibition was 69.8% (active).
In the case of `CCc1ccccc1S(=O)(=O)Cc1ccc(C(=O)NCCc2ccccc2)o1`, the inhibition is reported as 8.92%.
In the case of `O=C(/C=C/[C@H]1O[C@@H](n2cnc3c(NC(=O)c4ccccc4)ncnc32)[C@H](O)[C@@H]1O)NCc1ccccc1`, the inhibition is reported as 7.32%.
`COCCCn1c(Cc2csc(Nc3cccc(Cl)c3)n2)nnc1SCC(=O)OC1CCCCC1` showed an inhibition of 6.89%.
Work on `O=C(CSc1nc(-c2ccco2)cc(C(F)(F)F)n1)NCc1cccs1` yielded an inhibition of 3.17%.
For `c1ccc(C2CNCc3c2ccc2ccccc32)cc1` (centres undefined), the inhibition was 33.8% (active).
With `O=Cc1c(NCCc2cccc(F)c2)c2ccccc2[nH]c1=O` the inhibition was 5.51%.
For `Cc1ccc(Sc2cc(N3CCOCC3)nc(-c3ccccc3)n2)cc1`, the inhibition was -8.38%.
For `COc1ccc(C(=O)NC(=S)NNC(=O)CCc2ccccc2)cc1`, the inhibition was 58.5% (active).
In the case of `O=C(c1noc2c1CCCC2)N1CCc2ccccc2C1`, the inhibition is reported as 2.82%.
With `CCCCCC(=O)NC(=S)NNC(=O)c1ccc([N+](=O)[O-])cc1` the inhibition was 51.5% (active).
In the case of `O=C(NNC(=S)NC(=O)c1cn(-c2ccccc2)nc1-c1ccccc1)c1ccncc1`, the inhibition is reported as 57.6% (active).
`COc1ccc2c(c1)OC(O)(C(F)(F)C(F)F)CC2=O` (centres undefined) showed an inhibition of 17.6%.
`C[C@H](NC(=O)c1ccccc1)C(=O)OCC(=O)c1c[nH]c2ccccc12` showed an inhibition of -1.32%.
